Columns and labels:
[1] = Drug metabolism in human hepatocytes assessed as 2-chloro-N-(4-cyano-1H-imidazol-2-yl)-5-((3-hydroxy-2,2-dimethylpropanamido)methyl)benzamide formation at 2 uM after 4 hrs by LC-MS/MS analysis; type: ADME, cell-based, Hepatocyte
[2] = Drug metabolism in rat hepatocytes assessed as 2-chloro-N-(4-cyano-1H-imidazol-2-yl)-5-((3-hydroxy-2,2-dimethylpropanamido)methyl)benzamide formation at 2 uM after 4 hrs by LC-MS/MS analysis; type: ADME, cell-based, Hepatocyte
[3] = Drug metabolism in human hepatocytes assessed as metabolite M2 formation at 2 uM after 4 hrs by LC-MS/MS analysis; type: ADME, cell-based, Hepatocyte
[4] = Drug metabolism in human hepatocytes assessed as 2-chloro-5-(pivalamidomethyl)benzoic acid formation at 2 uM after 4 hrs by LC-MS/MS analysis; type: ADME, cell-based, Hepatocyte
[5] = Drug metabolism in rat hepatocytes assessed as metabolite M2 formation at 2 uM after 4 hrs by LC-MS/MS analysis; type: ADME, cell-based, Hepatocyte
[6] = Drug metabolism in rat hepatocytes assessed as 2-(2-chloro-5-(pivalamidomethyl)benzamido)-1H-imidazole-4-carboxylic acid formation at 2 uM after 4 hrs by LC-MS/MS analysis; type: ADME, cell-based, Hepatocyte
[7] = Drug metabolism in rat hepatocytes assessed as 2-(2-chloro-5-((3-hydroxy-2,2-dimethylpropanamido)methyl)benzamido)-N-phenyl-1H-imidazole-4-carboxamide at 2 uM after 4 hrs by LC-MS/MS analysis; type: ADME, cell-based, Hepatocyte
[8] = Drug metabolism in human hepatocytes assessed as 2-(2-chloro-5-((3-hydroxy-2,2-dimethylpropanamido)methyl)benzamido)-N-phenyl-1H-imidazole-4-carboxamide formation at 2 uM after 4 hrs by LC-MS/MS analysis; type: ADME, cell-based, Hepatocyte
[9] = Drug metabolism in rat hepatocytes assessed as 2-chloro-5-(pivalamidomethyl)benzoic acid formation at 2 uM after 4 hrs by LC-MS/MS analysis; type: ADME, cell-based, Hepatocyte
[10] = Drug metabolism in human hepatocytes assessed as 2-(2-chloro-5-(pivalamidomethyl)benzamido)-1H-imidazole-4-carboxylic acid formation at 2 uM after 4 hrs by LC-MS/MS analysis; type: ADME, cell-based, Hepatocyte
[11] = Drug level in human hepatocytes treated with 2-Chloro-N-(4-cyano-1H-imidazol-2-yl)-5-(pivalamidomethyl)benzamide at 2 uM after 4 hrs by LC-MS/MS analysis; type: ADME, cell-based, Hepatocyte
[12] = Drug level in rat hepatocytes treated with 2-Chloro-N-(4-cyano-1H-imidazol-2-yl)-5-(pivalamidomethyl)benzamide at 2 uM after 4 hrs by LC-MS/MS analysis; type: ADME, cell-based, Hepatocyte
[13] = Drug metabolism in human hepatocytes assessed as metabolite formation at 2 uM after 4 hrs by LC-MS/MS analysis; type: ADME, cell-based, Hepatocyte
[14] = Drug metabolism in rat hepatocytes assessed as metabolite formation at 2 uM after 4 hrs by LC-MS/MS analysis; type: ADME, cell-based, Hepatocyte
[15] = Drug level in human hepatocytes treated with 2-(2-Chloro-5-(pivalamidomethyl)benzamido)-N-phenyl-1Himidazole-4-carboxamide at 2 uM after 4 hrs by LC-MS/MS analysis; type: ADME, cell-based, Hepatocyte
[16] = Drug level in rat hepatocytes treated with 2-Chloro-N-(4-(hydroxymethyl)-1H-imidazol-2-yl)-5-(pivalamidomethyl)benzamide at 2 uM after 4 hrs by LC-MS/MS analysis; type: ADME, cell-based, Hepatocyte
[17] = Drug level in human hepatocytes treated with 2-Chloro-N-(4-(hydroxymethyl)-1H-imidazol-2-yl)-5-(pivalamidomethyl)benzamide at 2 uM after 4 hrs by LC-MS/MS analysis; type: ADME, cell-based, Hepatocyte
[18] = Drug level in rat hepatocytes treated with 2-(2-Chloro-5-(pivalamidomethyl)benzamido)-N-phenyl-1Himidazole-4-carboxamide at 2 uM after 4 hrs by LC-MS/MS analysis; type: ADME, cell-based, Hepatocyte
[19] = Drug level in human liver microsomes treated with 2 -Chloro-N-(4,5-dimethyl-1H-imidazol-2-yl)-5-(pivalamidomethyl)benzamide at 2 uM after 0.5 hrs in presence of 1:1 ratio of unlabeled GSH and [glycine 13C2,15N]-labelled GSH by HPLC-MS analysis; type: ADME, microsome
Outline: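 Glutathione-trapping incubation in human liver microsomes fortified with GSH to capture reactive intermediates. Metabolites and GSH adducts were identified by MS.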

[20] = Drug metabolism in rat hepatocytes assessed as 2-chloro-N-(4-(hydroxymethyl)-5-methyl-1H-imidazol-2-yl)-5-(pivalamidomethyl)benzamide formation at 2 uM after 4 hrs by LC-MS/MS analysis; type: ADME, cell-based, Hepatocyte
[21] = Drug metabolism in human hepatocytes assessed as N-carbamimidoyl-2-chloro-5-(pivalamidomethyl)benzamide formation at 2 uM after 4 hrs by LC-MS/MS analysis; type: ADME, cell-based, Hepatocyte
[22] = Drug metabolism in human hepatocytes assessed as 2-chloro-N-(4-(hydroxymethyl)-5-methyl-1H-imidazol-2-yl)-5-(pivalamidomethyl)benzamide formation at 2 uM after 4 hrs by LC-MS/MS analysis; type: ADME, cell-based, Hepatocyte
[23] = Drug metabolism in rat hepatocytes assessed as 2-chloro-N-(4,5-dimethyl-1H-imidazol-2-yl)-5-((3-hydroxy-2,2-dimethylpropanamido)methyl)benzamide formation at 2 uM after 4 hrs by LC-MS/MS analysis; type: ADME, cell-based, Hepatocyte
[24] = Drug metabolism in rat hepatocytes assessed as N-carbamimidoyl-2-chloro-5-(pivalamidomethyl)benzamide formation at 2 uM after 4 hrs by LC-MS/MS analysis; type: ADME, cell-based, Hepatocyte
[25] = Drug metabolism in human hepatocytes assessed as 2-chloro-N-(4,5-dimethyl-1H-imidazol-2-yl)-5-((3-hydroxy-2,2-dimethylpropanamido)methyl)benzamide formation at 2 uM after 4 hrs by LC-MS/MS analysis; type: ADME, cell-based, Hepatocyte

## CC(C)(C)C(=O)NCc1ccc(Cl)c(C(=O)Nc2nc(C#N)c[nH]2)c1
[1]
  Drug metabolism: Metabolite_Detected
[2]
  Drug metabolism: Metabolite_Detected

## CC(C)(C)C(=O)NCc1ccc(Cl)c(C(=O)Nc2nc(C(=O)Nc3ccccc3)c[nH]2)c1
[3]
  Drug metabolism: Metabolite_Detected
[4]
  Drug metabolism: Metabolite_Detected
[5]
  Drug metabolism: Metabolite_Detected
[6]
  Drug metabolism: Metabolite_Detected
[7]
  Drug metabolism: Metabolite_Detected
[8]
  Drug metabolism: Metabolite_Detected
[9]
  Drug metabolism: Metabolite_Detected
[10]
  Drug metabolism: Metabolite_Detected

## CC(C)(CO)C(=O)NCc1ccc(Cl)c(C(=O)Nc2nc(C#N)c[nH]2)c1
[11]
  Drug metabolism: Metabolite_Detected
[12]
  Drug metabolism: Metabolite_Detected

## CC(C)(C)C(=O)NCc1ccc(Cl)c(C(=O)Nc2nc(C(N)=O)c[nH]2)c1
[13]
  Drug metabolism: Metabolite_Notdetected
[14]
  Drug metabolism: Metabolite_Notdetected

## CC(C)(C)C(=O)NCc1ccc(Cl)c(C(=O)Nc2nc(C(=O)O)c[nH]2)c1
[15]
  Drug metabolism: Metabolite_Detected
[16]
  Drug metabolism: Metabolite_Detected
[17]
  Drug metabolism: Metabolite_Detected
[18]
  Drug metabolism: Metabolite_Detected

## Cc1[nH]c(NC(=O)c2cc(CNC(=O)C(C)(C)C)ccc2Cl)nc1CSC[C@H](NC(=O)CC[C@H](N)C(=O)O)C(=O)NCC(=O)O
[19]
  Drug metabolism: Metabolite_Detected

## Cc1nc(NC(=O)c2cc(CNC(=O)C(C)(C)C)ccc2Cl)[nH]c1C
[20]
  Drug metabolism: Metabolite_Detected
[21]
  Drug metabolism: Metabolite_Detected
[22]
  Drug metabolism: Metabolite_Detected
[23]
  Drug metabolism: Metabolite_Detected
[24]
  Drug metabolism: Metabolite_Detected
[25]
  Drug metabolism: Metabolite_Detected

— ChEMBL document CHEMBL4219066, “Identification and Mitigation of Reactive Metabolites of 2-Aminoimidazole-Containing Microsomal Prostaglandin E Synthase-1 Inhibitors Terminated Due to Clinical Drug-Induced Liver Injury” (J Med Chem, 2018)
